In ChEMBL document CHEMBL1123065, “Sleep-inducing N-alkyl-5-[m-(trifluoromethyl)phenyl]-5-hydroxy-2-pyrrolidinones and N-alkyl-3-(trifluoromethyl)cinnamamides” (J Med Chem, 1985):
Calls of active or inactive are those of the source. No cut-off for these calls is given here.

Experiments:
[1] = tested on: Mus musculus; assay: Anticonvulsant activity against N-sulfamoylhexahydrozepine (10 mice were used per dose, ip); type: functional
Procedure, shortened: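 Mice given compound ip, 10 per dose, then challenged with N-sulfamoylhexahydroazepine by methods of ref 9; ED50 (mg/kg ip) for protection determined.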

[2] = tested on: Mus musculus; assay: Effective dose against Mice ataxia, ip administration; type: functional
Procedure, shortened: (§1)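 Mouse behaviour after ip dosing assessed by a modification of the method of ref 7; ataxia, docility and loss of righting reflex scored, 10 mice per dose, ED50 in mg/kg ip.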

[3] = tested on: Mus musculus; assay: Ability to reinduce anesthesia (70 mg/kg, iv) following recovery of loss of righting reflex obtained with hexobarbital.; type: functional
[4] = tested on: Mus musculus; assay: Effective dose against loss of righting reflex in mice (10 mice per dose, ip); type: functional; procedure, shortened: as §1
[5] = Lethal dose was obtained by 2-h post administration (ip), using four male Royal Hart Wistar rats; type: toxicity, organism-based; conditions: rat, in vivo
Procedure, shortened: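 Male Royal Hart Wistar rats, 136-160 g, housed in pairs in wire cages, given compound ip; deaths read 2 h after dosing, four rats per compound; LD50 estimated by probit analysis.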

[6] = tested on: Mus musculus; assay: Ability to produce neurological deficit in the rotarod test (10 mice were used per dose, ip); type: functional
Procedure, shortened: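 Rotarod method of ref 10, intraperitoneal dosing, 10 mice per dose; neurological deficit scored and ND50 (mg/kg ip) derived.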

[7] = tested on: Mus musculus; assay: Effective dose against Mice docility, ip administration; type: functional; procedure, shortened: as §1
[8] = Ratio of the oral dose of the test compound relative to that of methaqualone (15 mg/kg, po) to induce sleep in Cebus monkey; NA is Not Active.; type: functional, organism-based
Procedure, shortened: (§2)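 Cebus monkeys restrained in chairs within sound-attenuated cubicles; dosing per os at 5:00 p.m., five channels recorded, EEG over 13.5 h, Monday–Thursday, visually scored. Each animal its own control versus last 15 control nights (intragastric carboxymethylcellulose placebo). Value is oral dose of test substance relative to methaqualone 15 mg/kg po inducing sleep in the same monkey; NA = no sleep at any dose.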

[9] = tested on: Mus musculus; assay: Effective dose against loss of righting reflex in mice;10 mice per dose(ip); type: functional; procedure, shortened: as §1
[10] = tested on: Monkey; assay: Ratio of the oral dose of the test compound relative to that of methaqualone (15 mg/kg, po) to induce sleep in Cebus monkey; type: functional; procedure, shortened: as §2
[11] = Ratio of the oral dose of the test compound relative to that of methaqualone (15 mg/kg, po) to induce sleep in Cebus monkey;NA is Not Active.; type: functional, organism-based; procedure, shortened: as §2

| SMILES | ED50 [1] | ED50 [2] | RD50 [3] | ED50 [4] | LD50 at 2 h [5] | ND50 [6] | ED50 [7] | Ratio [8] | ND50 [9] | Sleep ratio [10] | Ratio [11] |
| --- | --- | --- | --- | --- | --- | --- | --- | --- | --- | --- | --- |
| CN1CCN(C(=O)CCC(=O)c2cccc(C(F)(F)F)c2)CC1 | > 37.5 mg/kg | > 50 mg/kg | >37.5 mg/kg | > 50 mg/kg | > 400 mg/kg | >37.5 mg/kg | > 50 mg/kg |  |  |  |  |
| O=C(/C=C/c1cccc(C(F)(F)F)c1)NCCO | 100 mg/kg | 117 mg/kg | 66.7 mg/kg | 186 mg/kg | 400 mg/kg | 115.8 mg/kg | 78.6 mg/kg |  |  |  |  |
| CN1C(=O)CCC1(O)c1ccccc1 (stereo unspecified) | 138 mg/kg | > 200 mg/kg | 150 mg/kg | > 200 mg/kg | 300 mg/kg | >200 mg/kg | > 200 mg/kg |  |  |  |  |
| CCN1C(=O)CCC1(O)c1cccc(C(F)(F)F)c1 (stereo unspecified) | > 75 mg/kg | > 100 mg/kg | 68.8 mg/kg | > 100 mg/kg | > 400 mg/kg | >75 mg/kg | > 100 mg/kg | inactive |  |  |  |
| CC(C)NC(=O)CCC(=O)c1cccc(C(F)(F)F)c1 | > 150 mg/kg | > 200 mg/kg | 126.9 mg/kg | > 200 mg/kg | > 400 mg/kg | >150 mg/kg | > 200 mg/kg |  |  |  |  |
| O=C(CCC(=O)c1cccc(C(F)(F)F)c1)NC1CCCCC1 | > 200 mg/kg | > 200 mg/kg | >200 mg/kg | > 200 mg/kg | > 400 mg/kg | >200 mg/kg | > 200 mg/kg |  |  |  |  |
| CCNC(=O)/C=C/c1cccc(C(F)(F)F)c1 |  | 90 mg/kg | >75 mg/kg |  | 333 mg/kg |  |  |  | >75 mg/kg |  |  |
| O=C(/C=C/c1ccccc1)NCCO [IDROCILAMIDE] | 117 mg/kg | 183 mg/kg | 75 mg/kg | > 200 mg/kg | > 400 mg/kg | >200 mg/kg | 183 mg/kg |  |  |  |  |
| CN1C(=O)CCC1(O)c1ccc(C(F)(F)F)cc1 (stereo unspecified) | 132 mg/kg | > 200 mg/kg | >200 mg/kg | > 200 mg/kg | > 400 mg/kg | 140.5 mg/kg | > 200 mg/kg |  |  |  |  |
| CN1CCN(C(=O)/C=C/c2cccc(C(F)(F)F)c2)CC1 | > 75 mg/kg | > 100 mg/kg | >75 mg/kg | > 100 mg/kg | 300 mg/kg | >75 mg/kg | > 100 mg/kg |  |  |  |  |
| CC(C)CNC(=O)CCC(=O)c1cccc(C(F)(F)F)c1 | > 200 mg/kg | > 200 mg/kg | >200 mg/kg | > 200 mg/kg | 162 mg/kg | >200 mg/kg | > 200 mg/kg |  |  |  |  |
| CN1C(=O)CCC1(O)c1cccc(C(F)(F)F)c1 (stereo unspecified) | 51.6 mg/kg | 129 mg/kg | 45.1 mg/kg | 133 mg/kg | 367 mg/kg | 106.5 mg/kg | 93.8 mg/kg |  |  | 1 |  |
| Cc1ccccc1-n1c(C)nc2ccccc2c1=O [METHAQUALONE] | 31.5 mg/kg | 34.4 mg/kg | 21.9 mg/kg | 39.8 mg/kg | 565 mg/kg | 31.5 mg/kg | 35.6 mg/kg |  |  | 1 |  |
| CCC(O)CNC(=O)/C=C/c1cccc(C(F)(F)F)c1 (stereo unspecified) | 64.4 mg/kg | 90 mg/kg | 68.8 mg/kg | 92.9 mg/kg | 333 mg/kg | 57.9 mg/kg | 87.5 mg/kg |  |  |  | inactive |
| CNC(=O)/C=C(\C)c1cccc(C(F)(F)F)c1 | > 75 mg/kg | 87.5 mg/kg | 56.3 mg/kg | > 100 mg/kg | > 400 mg/kg | >75 mg/kg | 87.5 mg/kg |  |  |  |  |
| Cc1cccc(C2(O)CCC(=O)N2C)c1 (stereo unspecified) | 60.9 mg/kg | 93 mg/kg | 49.5 mg/kg | 138 mg/kg | 300 mg/kg | 111.5 mg/kg | 81.5 mg/kg | inactive |  |  |  |
| CCCN1C(=O)CCC1(O)c1cccc(C(F)(F)F)c1 (stereo unspecified) | 150 mg/kg | > 200 mg/kg | 131.9 mg/kg | 200 mg/kg | > 400 mg/kg | >200 mg/kg | > 200 mg/kg |  |  |  |  |
| CN1C(=O)CCC1(O)c1cccc(Cl)c1 (stereo unspecified) | > 150 mg/kg | 186 mg/kg | >150 mg/kg | > 200 mg/kg | > 400 mg/kg | >150 mg/kg | 158 mg/kg |  |  |  |  |
| CNC(=O)/C=C/c1cccc(C(F)(F)F)c1 | 84.1 mg/kg | 120 mg/kg | 76.3 mg/kg | 200 mg/kg | 275 mg/kg | 149 mg/kg | 92.9 mg/kg |  |  | 0.5 |  |
| O=C1CCC(O)(c2cccc(C(F)(F)F)c2)N1 (stereo unspecified) | > 200 mg/kg | > 200 mg/kg | 150 mg/kg | > 200 mg/kg | > 400 mg/kg | >200 mg/kg | > 200 mg/kg |  |  | 0.1 |  |
| NC(=O)/C=C/c1cccc(C(F)(F)F)c1 | 49.5 mg/kg | 42.9 mg/kg | 17.2 mg/kg | 54.5 mg/kg | 260 mg/kg | 46.9 mg/kg | 37.5 mg/kg |  |  |  | inactive |
| CN(C)C(=O)/C=C/c1cccc(C(F)(F)F)c1 |  | > 75 mg/kg | >75 mg/kg |  | 300 mg/kg |  |  |  | >75 mg/kg |  |  |
| CN(C)C(=O)CCC(=O)c1cccc(C(F)(F)F)c1 | > 37.5 mg/kg | > 50 mg/kg | 127.6 mg/kg | > 50 mg/kg | 300 mg/kg | >37.5 mg/kg | > 50 mg/kg |  |  |  |  |
| CCC(C)NC(=O)CCC(=O)c1cccc(C(F)(F)F)c1 (stereo unspecified) | > 200 mg/kg | > 200 mg/kg | >50 mg/kg | > 200 mg/kg | 300 mg/kg | >150 mg/kg | > 200 mg/kg |  |  |  |  |
| CCCCN1C(=O)CCC1(O)c1cccc(C(F)(F)F)c1 (stereo unspecified) | 183 mg/kg | > 200 mg/kg | 150 mg/kg | > 200 mg/kg | > 400 mg/kg | >200 mg/kg | > 200 mg/kg |  |  |  | inactive |
| CNC(=O)/C(C)=C/c1cccc(C(F)(F)F)c1 | 68.8 mg/kg | 75 mg/kg | 24.7 mg/kg | > 100 mg/kg | 300 mg/kg | >75 mg/kg | 75 mg/kg |  |  | 0.3 |  |
